Measured values as given in ChEMBL document CHEMBL4342528, “Discovery of a First-in-Class Protein Arginine Methyltransferase 6 (PRMT6) Covalent Inhibitor” (J Med Chem, 2020).
Calls of active or inactive are those of the source. The rule behind the calls is not given here.

Columns and labels:
[1] = target: T1, Protein arginine N-methyltransferase 6 (Homo sapiens, UniProt Q96LA8); assay: Inhibition of human PRMT6 using [3H]SAM as donor and [3H]methylated biotin-labeled peptide as substrate by scintillation proximity assay; settings: read-out: IC50
In short: (§1)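 Compound titrated into the reaction; 1 h enzyme–compound preincubation stated for PRMT6. Methylated peptide captured on streptavidin/scintillant-coated plates and counted (cpm). IC50 from concentration–response, triplicate, mean ± SD.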
Target sequence in this assay (Q96LA8 whole entry): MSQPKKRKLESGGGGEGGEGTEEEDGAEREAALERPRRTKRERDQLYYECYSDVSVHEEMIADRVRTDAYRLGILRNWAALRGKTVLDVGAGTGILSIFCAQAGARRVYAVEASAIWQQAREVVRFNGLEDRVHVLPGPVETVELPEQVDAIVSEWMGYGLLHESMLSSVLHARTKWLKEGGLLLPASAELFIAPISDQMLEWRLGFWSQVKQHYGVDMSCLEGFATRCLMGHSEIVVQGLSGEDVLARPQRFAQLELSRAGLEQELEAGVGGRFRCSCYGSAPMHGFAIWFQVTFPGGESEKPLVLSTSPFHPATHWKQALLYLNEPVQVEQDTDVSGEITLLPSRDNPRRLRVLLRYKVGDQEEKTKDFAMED

[2] = target: T1, Protein arginine N-methyltransferase 6; assay: Inhibition of PRMT6 (unknown origin) assessed as reduction in incorporation of [3H]-labeled methyl group into biotinylated substrate using [3H-SAM] at 10 uM incubated for 1 hr by scintillation proximity assay
In short: (§2)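 Panel of 33 methyltransferases (22 PKMTs, 3 DNMTs, 8 PRMTs), each tested at 10 and 50 μM compound. Activity was read as ³H-methyl transfer from ³H-SAM in a radiometric assay done as previously described.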
Target sequence in this assay (Q96LA8 whole entry, looked up): as the sequence (Q96LA8 whole entry) above

[3] = target: T1, Protein arginine N-methyltransferase 6; assay: Time dependent inhibition of human PRMT6 pre-incubated for 1 to 30 mins using [3H]SAM as donor and [3H]methylated biotin-labeled peptide as substrate by scintillation proximity assay
Target sequence in this assay (Q96LA8 whole entry, looked up): as the sequence (Q96LA8 whole entry) above

[4] = target: T1, Protein arginine N-methyltransferase 6; assay: […] inhibition of human PRMT6 pre-incubated for 1 to 30 mins using [3H]SAM as donor and [3H]methylated biotin-labeled peptide as substrate by scintillation proximity assay
Target sequence in this assay (Q96LA8 whole entry, looked up): as the sequence (Q96LA8 whole entry) above

[5] = target: T1, Protein arginine N-methyltransferase 6; assay: Covalent binding affinity to human PRMT6 assessed as covalent adduct. formation at 300 uM pre-incubated for 1 hr by mass spectrometry
In short: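 PRMT protein at 15 μM was incubated 1 h at room temperature with a 20-fold molar excess of inhibitor (300 μM). The reaction was quenched with 0.1% aqueous TFA, separated by HPLC (5–95% acetonitrile in water) and analysed by ESI time-of-flight LC/MS for protein–ligand adduct mass.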
Target sequence in this assay (Q96LA8 whole entry, looked up): as the sequence (Q96LA8 whole entry) above

[6] = target: T2, Protein arginine N-methyltransferase 1 (Homo sapiens, UniProt Q99873); assay: Inhibition of human PRMT1 using [3H]SAM as donor and [3H]methylated biotin-labeled peptide as substrate by scintillation proximity assay
Target sequence in this assay (Q99873 whole entry): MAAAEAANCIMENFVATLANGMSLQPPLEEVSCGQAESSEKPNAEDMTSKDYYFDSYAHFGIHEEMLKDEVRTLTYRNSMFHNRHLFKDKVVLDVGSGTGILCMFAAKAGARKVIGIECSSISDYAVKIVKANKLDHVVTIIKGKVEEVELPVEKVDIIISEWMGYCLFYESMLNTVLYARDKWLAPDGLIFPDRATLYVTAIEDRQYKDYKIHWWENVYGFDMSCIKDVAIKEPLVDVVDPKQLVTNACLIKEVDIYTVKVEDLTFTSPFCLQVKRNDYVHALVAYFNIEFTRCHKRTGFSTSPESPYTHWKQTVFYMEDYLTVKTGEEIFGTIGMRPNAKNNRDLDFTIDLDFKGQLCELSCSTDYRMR

[7] = target: T3, Protein arginine N-methyltransferase 3 (Homo sapiens, UniProt O60678); assay: Inhibition of human PRMT3 using [3H]SAM as donor and [3H]methylated biotin-labeled peptide as substrate by scintillation proximity assay; in short: as §1
Target sequence in this assay (O60678 whole entry): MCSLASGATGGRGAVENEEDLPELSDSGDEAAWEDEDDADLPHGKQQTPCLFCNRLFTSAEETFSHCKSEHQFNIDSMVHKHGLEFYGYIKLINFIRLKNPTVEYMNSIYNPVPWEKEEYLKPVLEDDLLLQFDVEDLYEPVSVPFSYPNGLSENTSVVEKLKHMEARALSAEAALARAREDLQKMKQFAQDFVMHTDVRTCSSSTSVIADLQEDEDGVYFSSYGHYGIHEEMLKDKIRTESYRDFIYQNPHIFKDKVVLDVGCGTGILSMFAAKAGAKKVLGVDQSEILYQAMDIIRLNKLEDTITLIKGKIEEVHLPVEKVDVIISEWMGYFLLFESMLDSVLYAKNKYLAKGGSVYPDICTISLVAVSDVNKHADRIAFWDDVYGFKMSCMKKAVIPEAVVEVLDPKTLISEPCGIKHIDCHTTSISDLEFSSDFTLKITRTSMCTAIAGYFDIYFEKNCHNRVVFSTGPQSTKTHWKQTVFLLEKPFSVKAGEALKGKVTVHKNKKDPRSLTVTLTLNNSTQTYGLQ

[8] = target: T4, Histone-arginine methyltransferase CARM1 (Homo sapiens, UniProt Q86X55); assay: Inhibition of human PRMT4 using [3H]SAM as donor and [3H]methylated biotin-labeled peptide as substrate by scintillation proximity assay; in short: as §1
T4 sequence (Q86X55 whole entry): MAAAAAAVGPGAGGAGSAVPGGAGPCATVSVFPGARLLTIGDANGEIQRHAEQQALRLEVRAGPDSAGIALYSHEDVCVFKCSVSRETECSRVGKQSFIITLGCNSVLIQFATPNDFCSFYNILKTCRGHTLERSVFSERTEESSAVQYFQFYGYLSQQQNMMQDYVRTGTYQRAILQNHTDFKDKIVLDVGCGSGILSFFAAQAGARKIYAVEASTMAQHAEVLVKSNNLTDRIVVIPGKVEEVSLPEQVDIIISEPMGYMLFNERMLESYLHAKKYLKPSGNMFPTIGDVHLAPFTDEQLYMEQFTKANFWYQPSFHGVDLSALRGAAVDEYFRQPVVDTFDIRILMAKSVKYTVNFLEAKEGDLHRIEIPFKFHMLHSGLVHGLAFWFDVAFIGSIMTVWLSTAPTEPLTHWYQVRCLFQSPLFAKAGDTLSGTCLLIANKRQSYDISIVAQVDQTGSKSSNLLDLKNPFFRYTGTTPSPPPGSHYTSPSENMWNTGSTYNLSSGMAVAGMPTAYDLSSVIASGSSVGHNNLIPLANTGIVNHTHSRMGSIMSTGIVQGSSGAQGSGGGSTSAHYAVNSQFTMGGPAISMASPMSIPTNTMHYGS

[9] = target: T5, Protein arginine N-methyltransferase 8 (Homo sapiens, UniProt Q9NR22); assay: Inhibition of human PRMT8 using [3H]SAM as donor and [3H]methylated biotin-labeled peptide as substrate by scintillation proximity assay
In short: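 Radiometric SPA: ³H-methyl transfer from ³H-SAM to biotin-labeled peptide, captured on streptavidin/scintillant-coated plate, counts per minute read; substrate and cofactor each at their Km for the enzyme; compound titrated; IC50 from triplicate determinations, mean ± SD.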
Target sequence in this assay (Q9NR22 whole entry): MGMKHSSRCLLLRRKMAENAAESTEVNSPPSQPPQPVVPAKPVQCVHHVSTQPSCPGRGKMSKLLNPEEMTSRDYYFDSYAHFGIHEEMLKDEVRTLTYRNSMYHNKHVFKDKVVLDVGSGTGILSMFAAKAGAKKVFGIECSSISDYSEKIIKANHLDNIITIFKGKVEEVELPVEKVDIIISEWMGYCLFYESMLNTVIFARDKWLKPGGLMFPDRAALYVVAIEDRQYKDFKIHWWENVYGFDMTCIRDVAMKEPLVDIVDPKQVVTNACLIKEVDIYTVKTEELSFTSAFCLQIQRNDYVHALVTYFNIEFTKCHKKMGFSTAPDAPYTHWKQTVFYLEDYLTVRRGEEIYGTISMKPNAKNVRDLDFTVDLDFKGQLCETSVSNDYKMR

[10] = target: T1, Protein arginine N-methyltransferase 6; assay: Inhibition of Flag-tagged PRMT6 (unknown origin) expressed in HEK293 cells at 0.1 to 10 uM incubated for 20 hrs assessed as reduction in H3R2me2a levels; assay type: cell-based
Target sequence in this assay (Q96LA8 whole entry, looked up): as the sequence (Q96LA8 whole entry) above

[11] = target: T2, Protein arginine N-methyltransferase 1; assay: Inhibition of PRMT1 in human MCF7 cells assessed as reduction in H4R3me2a levels incubated for 2 days by fluorescence based assay; assay type: cell-based
In short: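 MCF7 cells with endogenous PRMT1 were treated with compound for 2 days, with MS023 (1 μM) as positive control. The H4R3me2a fluorescence signal was normalized to H4 and fitted nonlinearly to give IC50.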

[12] = target: T3, Protein arginine N-methyltransferase 3; assay: Inhibition of PRMT3 (unknown origin) expressed in HEK293T cells were co-transfected with GFP-tagged histone H4 peptide assessed as reduction in H4R3 arginine asymmetric dimethylation at 0.2 to 20 uM incubated for 20 hrs; assay type: cell-based
Target sequence in this assay (O60678 2-531 limits assumed): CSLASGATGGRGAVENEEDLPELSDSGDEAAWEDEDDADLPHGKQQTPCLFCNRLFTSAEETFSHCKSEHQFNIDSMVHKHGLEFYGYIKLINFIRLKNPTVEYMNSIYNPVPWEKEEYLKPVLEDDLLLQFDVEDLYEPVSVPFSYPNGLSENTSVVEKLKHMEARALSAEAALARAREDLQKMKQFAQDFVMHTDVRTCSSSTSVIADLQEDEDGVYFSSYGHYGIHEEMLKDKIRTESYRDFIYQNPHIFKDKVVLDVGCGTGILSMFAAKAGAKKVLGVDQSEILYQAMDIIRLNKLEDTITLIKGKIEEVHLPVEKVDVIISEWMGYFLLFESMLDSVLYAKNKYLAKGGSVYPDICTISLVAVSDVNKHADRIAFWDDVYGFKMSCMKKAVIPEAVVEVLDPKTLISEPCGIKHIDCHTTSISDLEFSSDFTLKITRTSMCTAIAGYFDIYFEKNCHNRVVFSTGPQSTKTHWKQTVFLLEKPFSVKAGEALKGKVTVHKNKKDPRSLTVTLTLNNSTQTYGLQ

[13] = target: T6, Histone-arginine methyltransferase CARM1 (Homo sapiens) (UniProt Q86X55); assay: Inhibition of PRMT4 in human MCF7 cells assessed as reduction in BAF155 asymmetric dimethylation at 0.2 to 20 uM incubated for 2 days; assay type: cell-based
T6 sequence (whole entry): T4 sequence (Q86X55 whole entry)

[14] = system: MCF7; assay: Toxicity in human MCF7 cells assessed as reduction in cell viability up to 20 uM incubated for 3 days by CCK8 assay; assay type: cell-based; settings: mcf7, 72 h
In short: (§3)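 Cells seeded 1×10^4 per well in triplicate, treated after 24 h with serial dilutions from 20 μM for 3 days; CCK-8 (WST-8) added, 4 h at 37 °C, absorbance at 450 nm; mean ± SD of three replicate experiments.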

[15] = system: PNT2; assay: Toxicity in human PNT2 cells assessed as reduction in cell viability up to 20 uM incubated for 3 days by CCK8 assay; assay type: cell-based; settings: pnt2, 72 h; in short: as §3
[16] = system: HEK-293T; assay: Toxicity in HEK293T cells assessed as reduction in cell viability up to 20 uM incubated for 3 days by CCK8 assay; assay type: cell-based; settings: human, 72 h; in short: as §3
[17] = target: T3, Protein arginine N-methyltransferase 3; assay: Inhibition of PRMT3 (unknown origin) assessed as reduction in incorporation of [3H]-labeled methyl group into biotinylated substrate using [3H-SAM] at 10 uM incubated for 1 hr by scintillation proximity assay; in short: as §2
Target sequence in this assay (O60678 2-531 limits assumed): as above

[18] = target: T6, Histone-arginine methyltransferase CARM1 (Homo sapiens); assay: Inhibition of PRMT4 (unknown origin) assessed as reduction in incorporation of [3H]-labeled methyl group into biotinylated substrate using [3H-SAM] at 10 uM incubated for 1 hr by scintillation proximity assay; in short: as §2
[19] = target: T5, Protein arginine N-methyltransferase 8; assay: Inhibition of PRMT8 (unknown origin) assessed as reduction in incorporation of [3H]-labeled methyl group into biotinylated substrate using [3H-SAM] at 10 uM incubated for 1 hr by scintillation proximity assay; in short: as §2
Target sequence in this assay (Q9NR22 2-394 limits assumed): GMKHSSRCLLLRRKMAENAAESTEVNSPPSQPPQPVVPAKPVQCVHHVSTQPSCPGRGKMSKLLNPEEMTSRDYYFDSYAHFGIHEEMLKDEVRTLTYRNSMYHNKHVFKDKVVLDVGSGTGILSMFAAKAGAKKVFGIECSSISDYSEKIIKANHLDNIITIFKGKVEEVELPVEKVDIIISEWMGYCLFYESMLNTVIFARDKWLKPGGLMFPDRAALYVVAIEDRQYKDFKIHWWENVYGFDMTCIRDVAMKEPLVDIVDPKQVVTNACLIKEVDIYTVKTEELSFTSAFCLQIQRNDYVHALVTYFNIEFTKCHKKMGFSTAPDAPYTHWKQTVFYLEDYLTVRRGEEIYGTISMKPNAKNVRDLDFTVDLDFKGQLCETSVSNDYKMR

[20] = target: T3, Protein arginine N-methyltransferase 3; assay: Inhibition of PRMT3 (unknown origin) assessed as reduction in incorporation of [3H]-labeled methyl group into biotinylated substrate using [3H-SAM] at 50 uM incubated for 1 hr by scintillation proximity assay relative to control; in short: as §2
Target sequence in this assay (O60678 2-531 limits assumed): as the sequence (O60678 2-531 limits assumed) above

[21] = target: T6, Histone-arginine methyltransferase CARM1 (Homo sapiens); assay: Inhibition of PRMT4 (unknown origin) assessed as reduction in incorporation of [3H]-labeled methyl group into biotinylated substrate using [3H-SAM] at 50 uM incubated for 1 hr by scintillation proximity assay relative to control; in short: as §2
[22] = target: T1, Protein arginine N-methyltransferase 6; assay: Inhibition of PRMT6 (unknown origin) assessed as reduction in incorporation of [3H]-labeled methyl group into biotinylated substrate using [3H-SAM] at 50 uM incubated for 1 hr by scintillation proximity assay relative to control; in short: as §2
Target sequence in this assay (Q96LA8 whole entry, looked up): as the sequence (Q96LA8 whole entry) above

[23] = target: T5, Protein arginine N-methyltransferase 8; assay: Inhibition of PRMT8 (unknown origin) assessed as reduction in incorporation of [3H]-labeled methyl group into biotinylated substrate using [3H-SAM] at 50 uM incubated for 1 hr by scintillation proximity assay relative to control; in short: as §2
Target sequence in this assay (Q9NR22 2-394 limits assumed): as the sequence (Q9NR22 2-394 limits assumed) above

[24] = Inhibition of type 1 PRMT (unknown origin); set-up: species or system Homo sapiens
[25] = target: T1, Protein arginine N-methyltransferase 6; assay: Inhibition of Flag-tagged PRMT6 (unknown origin) expressed in HEK293 cells at 2 uM incubated for 20 hrs assessed as reduction in H3R2me2a levels; assay type: cell-based
[26] = target: T3, Protein arginine N-methyltransferase 3; assay: Inhibition of PRMT3 (unknown origin) expressed in HEK293T cells were co-transfected with GFP-tagged histone H4 peptide assessed as reduction in H4R3 arginine asymmetric dimethylation at 2.2 to 20 uM incubated for 20 hrs; assay type: cell-based
Target sequence in this assay (O60678 2-531 limits assumed): as the sequence (O60678 2-531 limits assumed) above

[27] = target: T6, Histone-arginine methyltransferase CARM1 (Homo sapiens); assay: Inhibition of PRMT4 in human MCF7 cells assessed as reduction in BAF155 asymmetric dimethylation at 2.2 to 20 uM incubated for 2 days; assay type: cell-based
[28] = target: T6, Histone-arginine methyltransferase CARM1 (Homo sapiens); assay: Inhibition of PRMT4 in human MCF7 cells assessed as reduction in BAF155 asymmetric dimethylation at 2 uM incubated for 2 days; assay type: cell-based

| Structure (SMILES) | IC50 [1] | inhibition [2] | Activity [5] | IC50 [7] | IC50 [8] | IC50 [9] | inhibition [10] | Activity [14] | Activity [15] | Activity [16] | inhibition [22] | also measured |
| --- | --- | --- | --- | --- | --- | --- | --- | --- | --- | --- | --- | --- |
| CCC(=O)Nc1cccc(-c2c[nH]cc2CN(C)CCN)c1 | 0.028 µM | > 40% | inactive | 15 µM | 2 µM | 0.13 µM | Active | Non-Toxic | Non-Toxic | Non-Toxic | > 80% | TDI [3]: inactive; inhibition [4]: Active; IC50 [6]: 0.17 µM; IC50 [11]: 6.7 µM; inhibition [11]: Dose-dependent effect; inhibition [12]: inactive; inhibition [13]: inactive; inhibition [17]: > 40%; inhibition [18]: > 40%; inhibition [19]: > 40%; inhibition [20]: > 80%; inhibition [21]: > 80%; inhibition [23]: > 80% |
| CC(C)Oc1ccc(-c2c[nH]cc2CN(C)CCN)cc1 | – | – | – | – | – | – | – | – | – | – | – | IC50 [24]: 0.004 to 0.119 µM; inhibition [25]: Active |
| C=CC(=O)Nc1cccc(-c2c[nH]cc2CN(C)CCO)c1 | 9.8 µM | 50% | inactive | > 200 µM | 51 µM | 23 µM | inactive | Non-Toxic | Non-Toxic | Non-Toxic | 80% | inhibition [26]: inactive; inhibition [27]: inactive |
| CNCCN1CCC(c2cc(CN(C)C(=O)c3cccc(Oc4ccccc4)c3)ccn2)CC1 | – | – | – | – | – | – | – | – | – | – | – | inhibition [28]: Active |
